Hits are enriched below; roughly 5.1% of the tested compounds scored in any of these assays.
APP 5'UTR act: APP 5'UTR luciferase reporter activation; SH-SY5Y APP 5'UTR luciferase reporter, luminescence; zero percent = DMSO vehicle wells; activation, % at 2 µM; AID 1276; 1% of 190,000 active;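 active means activation above a set limit, based on mean plus 3 SD of controls, cut at about 140% in these data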
STAT3 act: STAT3 signaling activation | AID 871 | U3A cells, IL-6 STAT3-luciferase reporter, luminescence; 100% = signal with IL-6 EC80 alone | activation (% of control), % at 5.6 µM | 0.91% of 190,000 active;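 active means activation above the screen-wide mean of compound activation plus 3 SD, cut at about 130% in these data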;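 further: 0% = background luminescence of wells with medium and substrate only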
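Material: STAT3-luciferase reporter U3A cells. Controls: IL-6-treated wells, 100% activation. Read-out: % activation versus median of IL-6-stimulated wells. Probe or stimulus: IL-6 stimulus at 33 ng/mL final. Timing: compound 1 h, then IL-6 6 h at 37 °C. Signal: reporter luminescence signal.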
STAT1 inh: reduces IFN-gamma driven STAT1 reporter signal; NIH 3T3 STAT1-luciferase reporter, luminescence; inhibition, % at 5.5 µM; 0.35% of 200,000 active; AID 920;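 active means inhibition above a set limit, the mean inhibition across all tested compounds plus 3 SD, cut at about 34% in these data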;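 further: 0% = IFN-gamma with DMSO and 100% = IFN-gamma with 300 µM nifuroxazide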
NF-kB expr up: compounds increasing NF-kB expression in human neuronal cells; fold change at 12.5 µM; 1.6% of 190,000 active; AID 1239; NF-kB reporter expression; active compounds read high; in the data active means fold change above about 3.3
STAT1 activator: activators of IFN-gamma induced STAT1 signaling | activation (% of control), % at 5.5 µM | AID 932 | NIH 3T3 STAT1-luciferase reporter, luminescence; 100% = IFN-gamma alone, no compound | 2.6% of 200,000 active;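 active means activation above the screen-wide mean activation plus 3 SD, cut at about 130% in these data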;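 further: raw ratio to IFN-gamma control signal so 100% means no change and 0% no light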
STAT3 blocker: reduces IL-6 driven STAT3 reporter signal. 0.89% of 190,000 active. U3A cells, IL-6 STAT3-luciferase reporter, luminescence; host cell line lacks STAT1. inhibition, % at 5.5 µM;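 active means inhibition above the mean inhibition across all screened compounds plus 3 SD, cut at about 44% in these data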;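 further: 0% = DMSO only wells and 100% = 100 µM nifuroxazide control wells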
An asterisk follows results filed as active.

How did O=c1[nH]c(O)c(N=Nc2ccc3c(c2)OCCO3)c(=O)[nH]1 do in these assays?
APP 5'UTR act: 34; STAT3 act: 37; STAT1 inh: 41*; NF-kB expr up: 1.1; STAT1 activator: 61; STAT3 blocker: 79*

What do the screens show for `CC1=NN(c2ccccc2)C(=O)/C1=C/c1c(O)[nH]c(=S)[nH]c1=O`?
APP 5'UTR act: -3; STAT3 act: 146*; STAT1 inh: 11; NF-kB expr up: 1.1; STAT1 activator: 86; STAT3 blocker: -39

What do the screens show for `c1ccc2c(CN3CCCCCC3)c[nH]c2c1`?
APP 5'UTR act: 20; STAT3 act: 100; STAT1 inh: -2; NF-kB expr up: 1.5; STAT1 activator: 100; STAT3 blocker: 3

What do the screens show for `CC(C)C/C(=N/O)c1c[nH]c2ccccc12`?
STAT3 act: 134*; STAT1 inh: 8; NF-kB expr up: 0.91; STAT1 activator: 93; STAT3 blocker: -32

How did O=C(O)c1cn(Cc2ccccc2)nc1-c1ccccc1 do in these assays?
APP 5'UTR act: -4; STAT3 act: 97; STAT1 inh: 2; NF-kB expr up: 0.98; STAT1 activator: 97; STAT3 blocker: 6

What do the screens show for `Cc1cc(C)cc(N2C(=O)NC(=O)/C(=C\C=C\c3ccco3)C2=O)c1`?
APP 5'UTR act: -46; STAT3 act: 102; STAT1 inh: 3; NF-kB expr up: 1; STAT1 activator: 97; STAT3 blocker: -3

Results for Cc1cc(S(N)(=O)=O)ccc1N=Cc1c(O)n(-c2ccccc2)c(=O)[nH]c1=O ?
APP 5'UTR act: 20; STAT3 act: 102; STAT1 inh: 0; NF-kB expr up: 1.3; STAT1 activator: 98; STAT3 blocker: 1

How did Cc1ccc(-n2c(O)c(C=Nc3ccccc3N)c(=O)[nH]c2=O)cc1C do in these assays?
APP 5'UTR act: 135*; STAT3 act: 104; STAT1 inh: -40; NF-kB expr up: 2.7; STAT1 activator: 137*; STAT3 blocker: -1

Results for O=c1[nH]c(=S)[nH]c(O)c1N=Nc1ccc(OC(F)F)cc1 ?
APP 5'UTR act: 95; STAT3 act: 81; STAT1 inh: -53; NF-kB expr up: 1.2; STAT1 activator: 147*; STAT3 blocker: 28

Results for CCN1CCN(Cc2cc(C(C)(C)C)c(O)c(C(C)(C)C)c2)CC1 ?
STAT3 act: 88; STAT1 inh: 1; NF-kB expr up: 1.2; STAT1 activator: 102; STAT3 blocker: 14

How did O=C(c1ccc(Br)cc1)C12CN3CN(CN(C3)C1)C2 do in these assays?
APP 5'UTR act: 24; STAT3 act: 97; STAT1 inh: -5; NF-kB expr up: 14*; STAT1 activator: 103; STAT3 blocker: 5

How did CCc1ccccc1NC(=O)CNCc1ccccc1 do in these assays?
APP 5'UTR act: 2; STAT3 act: 91; STAT1 inh: -2; NF-kB expr up: 1.5; STAT1 activator: 102; STAT3 blocker: 13

Results for O=c1[nH]c(=S)[nH]c(O)c1N=Nc1ccc2c(c1)OCO2 ?
APP 5'UTR act: 40; STAT3 act: 96; STAT1 inh: -31; NF-kB expr up: 1.2; STAT1 activator: 130*; STAT3 blocker: 5

What do the screens show for `Cn1cccc1/C=C1/C(=O)NC(=O)N(Cc2ccccc2)C1=O`?
APP 5'UTR act: -25; STAT3 act: 135*; STAT1 inh: -7; NF-kB expr up: 3; STAT1 activator: 106; STAT3 blocker: -38

Results for CC(=NCCC1=CCCCC1)c1c(O)[nH]c(=O)[nH]c1=O ?
APP 5'UTR act: 11; STAT3 act: 104; STAT1 inh: 2; NF-kB expr up: 0.82; STAT1 activator: 98; STAT3 blocker: -1

What do the screens show for `N#CC1=C(N)Oc2c(c(=O)oc3ccccc23)C1c1ccc([N+](=O)[O-])o1` (stereo not given)?
APP 5'UTR act: 20; STAT3 act: 96; STAT1 inh: 11; NF-kB expr up: 1.1; STAT1 activator: 90; STAT3 blocker: 4

How did O=c1[nH]c(O)c(N=Nc2ccc(S(=O)(=O)N3CCOCC3)cc2)c(=O)[nH]1 do in these assays?
APP 5'UTR act: -10; STAT3 act: 105; STAT1 inh: -1; NF-kB expr up: 1.2; STAT1 activator: 99; STAT3 blocker: -1

Bioassay records deposited in PubChem BioAssay by several laboratories.
